The source made the active and inactive calls. No cut-off for these calls is given here.
Experiments:
Mus musculus [1] = assay: Anticonvulsant activity in Albino Swiss CD1 mouse at 100 mg/kg, ip after 0.5 hrs by maximal electroshock test; format: functional, organism-based; parameters: dose 100 mg/kg
Procedure, shortened: (§1)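 Male CD-1 mice, 16–26 g, in groups of 4, each mouse used once, were given 100 mg/kg ip (0.1 mL/10 g, methylcellulose vehicle). MES used 25 mA, 500 V, 50 Hz delivered by ear electrodes for 0.2 s, and absence of hindlimb tonic extension counted as protection. In scPTZ, mice without clonic convulsions over 30 min of observation counted as protected. Both tests were run 0.5 h or 2 h after dosing.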

Mus musculus [2] = assay: Anticonvulsant activity in Albino Swiss CD1 mouse at 100 mg/kg, ip after 2 hrs by maximal electroshock test; format: functional, organism-based; parameters: dose 100 mg/kg; procedure, shortened: as §1
Mus musculus [3] = assay: Protective index, ratio of neurotoxic TD50 in Albino Swiss CD1 mouse by rotarod test to anticonvulsant ED50 in Albino Swiss CD1 mouse by subcutaneous pentylenetetrazole test
Procedure, shortened: (§2)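 The protective index is the rotarod TD50 divided by the MES or scPTZ ED50. Each value came from ip dosing in male CD-1 mice with probit analysis, and the reference drugs were tested under the same conditions.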

Mus musculus [4] = assay: Anticonvulsant activity in intraperitoneally dosed Albino Swiss CD1 mouse after 0.5 hrs by subcutaneous pentylenetetrazole test; format: functional
Procedure, shortened: (§3)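 Male CD-1 mice were dosed ip (0.1 mL/10 g, methylcellulose vehicle), at least four dose groups of 6 mice each. Protection in MES meant no hindlimb tonic extension after a 25 mA, 50 Hz, 0.2 s ear-electrode shock. Protection in scPTZ meant no clonus over 30 min.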

Mus musculus [5] = assay: Neurological toxicity in Albino Swiss CD1 mouse at 100 mg/kg, ip after 2 hrs by rotarod test; format: organism-based; parameters: dose 100 mg/kg, route intraperitoneal; settings: in vivo
Procedure, shortened: (§4)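 Mice were trained on a 2 cm rod for 3 min, with unlimited trials, at least 24 h before testing. Each was then dosed ip at 100 mg/kg and tested at 10 rpm 0.5 h or 2 h later, in groups of 4. Failure to stay on the rod for at least 1 min indicated neurotoxicity.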

Mus musculus [6] = assay: Anticonvulsant activity in Albino Swiss CD1 mouse at 100 mg/kg, ip after 2 hrs by subcutaneous pentylenetetrazole test; format: functional, organism-based; parameters: dose 100 mg/kg; procedure, shortened: as §1
Mus musculus [7] = assay: Anticonvulsant activity in intraperitoneally dosed Albino Swiss CD1 mouse assessed as time to peak effect by maximal electroshock test; format: functional
Mus musculus [8] = assay: Anticonvulsant activity in intraperitoneally dosed Albino Swiss CD1 mouse assessed as time to peak effect after 2 hrs by subcutaneous pentylenetetrazole test; format: functional
Mus musculus [9] = assay: Anticonvulsant activity in intraperitoneally dosed Albino Swiss CD1 mouse by subcutaneous pentylenetetrazole test; format: functional; procedure, shortened: as §3
[10] = Neurological toxicity in intraperitoneally dosed Albino Swiss CD1 mouse by rotarod test; format: organism-based; settings: in vivo, ip
Procedure, shortened: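 Mice trained on the rotarod were given various ip doses, four groups in all, and tested at 10 rpm. Failure to stay on the rod for at least 1 min indicated neurotoxicity.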

Mus musculus [11] = assay: Neurological toxicity in Albino Swiss CD1 mouse at 100 mg/kg, ip after 0.5 hrs by rotarod test; format: organism-based; parameters: dose 100 mg/kg, route intraperitoneal; settings: in vivo; procedure, shortened: as §4
Mus musculus [12] = assay: Anticonvulsant activity in intraperitoneally dosed Albino Swiss CD1 mouse by maximal electroshock test; format: functional; settings: Albino Swiss CD1, ip; procedure, shortened: as §3
Mus musculus [13] = organism: Mus musculus; assay: Protective index, ratio of neurotoxic TD50 in Albino Swiss CD1 mouse by rotarod test to anticonvulsant ED50 in Albino Swiss CD1 mouse by maximal electroshock test; procedure, shortened: as §2
Mus musculus [14] = assay: Anticonvulsant activity in intraperitoneally dosed Albino Swiss CD1 mouse after 2 hrs by subcutaneous pentylenetetrazole test; format: functional; procedure, shortened: as §3
Mus musculus [15] = assay: Anticonvulsant activity in intraperitoneally dosed Albino Swiss CD1 mouse after 0.5 hrs by maximal electroshock test; format: functional; procedure, shortened: as §3
Mus musculus [16] = assay: Anticonvulsant activity in Albino Swiss CD1 mouse at 100 mg/kg, ip after 0.5 hrs by subcutaneous pentylenetetrazole test; format: functional, organism-based; parameters: dose 100 mg/kg; procedure, shortened: as §1
Mus musculus [17] = assay: Ratio of protective index for […] acid to protective index for compound in intraperitoneally dosed Albino Swiss CD1 mouse
Mus musculus [18] = assay: Potency index, ratio of ED50 for […] acid to ED50 for compound in intraperitoneally dosed Albino Swiss CD1 mouse by subcutaneous pentylenetetrazole test; format: functional
Mus musculus [19] = assay: Anticonvulsant activity in intraperitoneally dosed Albino Swiss CD1 mouse after 2 hrs by maximal electroshock test; format: functional; procedure, shortened: as §3
Liver microsome = assay: Drug metabolism in human liver microsomes assessed as metabolite formation treated with 50 uM 2-(2,5-Dioxopyrrolidin-1-yl)-N-(2-fluorobenzyl)propanamide pre-incubated at 37 degC for 5 mins before addition of NADPH regeneration system measured after 120 mins by UPLC-MS/MS method; format: ADME; settings: 2 h
Procedure, shortened: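 Pooled human liver microsomes from adult males and females were used at 1 mg/ml in 0.1 M Tris-HCl, pH 7.4. After the 5 min preincubation, the NADPH regeneration system was added and the reaction ran for 120 min. It was quenched with cold methanol and centrifuged, and the supernatant was analysed by UPLC-MS/MS with ESI on a tandem quadrupole.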

[20] = Cytotoxic activity against human IMR32 cells at 0.01 to 250 uM after 48 hrs by formazan based EZ4U assay; format: cell-based; settings: imr-32, 48 h
Procedure, shortened: (§5)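 HEK-293 cells (1.5 × 10^4/well) and IMR-32 cells (2 × 10^4/well) were grown in DMEM with 10% FBS for 24 h to 60% confluence. Compound was diluted from a 25 mM DMSO stock to 0.01–250 µM final, with DMSO at or below 1%, and incubated 48 h at 37 °C in 5% CO2. EZ4U reagent was added for 5 h, then absorbance was read at 492 nm.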

HEK293 = assay: Antiproliferative activity against HEK293 cells at 0.01 to 250 uM after 48 hrs by formazan based EZ4U assay; format: cell-based; settings: human, hek293, 48 h; procedure, shortened: as §5

Structure (SMILES) | Activity (Mus musculus [1]) | Activity (Mus musculus [2]) | Ratio TD50/ED50 (Mus musculus [3]) | MED50 (Mus musculus [4]) [mg/kg] | Activity (Mus musculus [5]) | Activity (Mus musculus [6]) | Time (Mus musculus [7]) [h] | Time (Mus musculus [8]) [h] | ED50 (Mus musculus [9]) [mg/kg] | TD50 [10] [mg/kg] | Activity (Mus musculus [11]) | ED50 (Mus musculus [12]) [mg/kg] | Ratio TD50/ED50 (Mus musculus [13]) | MED50 (Mus musculus [14]) [mg/kg] | MED50 (Mus musculus [15]) [mg/kg] | also measured
CCC(C(=O)NCc1ccc(F)cc1)N1C(=O)CCC1=O (racemic) | inactive | inactive | 3.22 | 100 | Non-toxic | inactive | 0.5 | 0.5 | 83.4 | 268 | Non-toxic | – | – | – | – | –
CCC(C(=O)NCc1cccc(C(F)(F)F)c1)N1C(=O)CCC1=O (racemic) | inactive | inactive | 2.12 | 100 | Non-toxic | inactive | 0.5 | 0.5 | 77.4 | 163 | Non-toxic | – | – | – | – | –
CCC(C(=O)NCc1ccccc1Cl)N1C(=O)CCC1=O (racemic) | – | inactive | 5.47 | 100 | Non-toxic | – | 0.5 | 0.5 | 76.4 | 418 | Non-toxic | 113 | 3.7 | 100 | 100 | –
CCC(C(=O)NCc1ccccc1C(F)(F)F)N1C(=O)CCC1=O (racemic) | inactive | inactive | – | – | Non-toxic | – | 0.5 | 0.5 | – | – | Non-toxic | > 150 | – | 100 | – | Activity (Mus musculus [16]): inactive
CCC(C(=O)NCc1cccc(F)c1)N1C(=O)CCC1=O (racemic) | inactive | inactive | 6.89 | 100 | Non-toxic | inactive | 0.5 | 0.5 | 47.4 | 327 | Non-toxic | – | – | – | – | Ratio (Mus musculus [17]): 3.05; Ratio ED50 (Mus musculus [18]): 2.96
CC1CC(=O)N(C(C)C(=O)NCc2ccc(C(F)(F)F)cc2)C1=O (racemic) | inactive | – | – | – | Non-toxic | inactive | 2 | 2 | – | – | Non-toxic | > 150 | – | – | – | Activity (Mus musculus [16]): inactive; MED50 (Mus musculus [19]): 100 mg/kg
CC(C(=O)NCc1ccc(C(F)(F)F)cc1)N1C(=O)CCC1=O (racemic) | – | inactive | 2.62 | – | Non-toxic | – | 0.5 | 2 | 54.5 | 143 | Non-toxic | 80 | 1.78 | 100 | 100 | Activity (Mus musculus [16]): inactive
O=C(NCc1ccccc1F)C(CO)N1C(=O)CCC1=O (stereo not given) | – | – | – | – | – | – | – | – | – | – | – | – | – | – | – | Drug metabolism (Liver microsome): metabolite_detected
CCC(C(=O)NCc1ccc(Cl)cc1)N1C(=O)CCC1=O (racemic) | – | inactive | 3.43 | 100 | Non-toxic | – | 0.5 | 0.5 | 50.8 | 174 | Non-toxic | 95.3 | 1.83 | 100 | 100 | –
CC(C(=O)NCc1ccc(Cl)cc1)N1C(=O)CCC1=O (racemic) | – | inactive | 5.23 | 100 | Non-toxic | inactive | 0.5 | 0.5 | 43.6 | 228 | Non-toxic | 91.8 | 2.48 | – | 100 | –
CC(C(=O)NCc1ccccc1F)N1C(=O)CCC1=O (racemic) | – | inactive | – | 100 | Non-toxic | inactive | 0.5 | 0.5 | – | – | Non-toxic | – | – | – | 100 | Activity [20]: Non-toxic; Activity (HEK293): Non-toxic
CCC(C(=O)NCc1ccccc1F)N1C(=O)CCC1=O (racemic) | inactive | inactive | 5.27 | 100 | Non-toxic | – | 0.5 | 0.5 | 65.7 | 346 | Non-toxic | – | – | 100 | – | –
CCC(C(=O)NCc1cccc(Cl)c1)N1C(=O)CCC1=O (racemic) | – | inactive | 2.28 | 100 | Non-toxic | inactive | 0.5 | 0.5 | 78.8 | 180 | Non-toxic | 96.5 | 1.12 | – | 100 | –

From ChEMBL document CHEMBL3400073, “Design, synthesis and biological evaluation of new hybrid anticonvulsants derived from N-benzyl-2-(2,5-dioxopyrrolidin-1-yl)propanamide and 2-(2,5-dioxopyrrolidin-1-yl)butanamide derivatives” (Bioorg Med Chem, 2015)
